Source: ChEMBL document CHEMBL4339227, “Stereoselective Synthesis of C-2 Alkylated Trihydroxypiperidines: Novel Pharmacological Chaperones for Gaucher Disease” (ACS Med Chem Lett, 2019)
Calls of active or inactive are those of the source. The calls are words filed in the database; no cut-off is given here.

Columns and labels:
Homo sapiens [1] = organism: Homo sapiens; assay: Inhibition of GCase in human leukocytes extracts at 1 mM using 4-methylumbelliferyl-beta-D-glucoside substrate incubated for 1 hr by spectrophotometry relative to untreated control; format: cell-based
Outline: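 Human leukocyte homogenates were used as the GCase source. Enzyme activity was measured with the test compound at 1 mM, and the result was expressed as percent inhibition.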

[2] = Inhibition of GCase in human leukocytes extracts using 4-methylumbelliferyl-beta-D-glucoside substrate incubated for 1 hr by spectrophotometry; format: cell-based
Outline: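 Human leukocyte homogenates were used as the GCase source. IC50 was derived from GCase activity measured across a range of inhibitor concentrations.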

Homo sapiens [3] = organism: Homo sapiens; assay: Chaperone activity at GCase N370/RecNcil mutant in human fibroblasts derived from Gaucher patient assessed as increase in GCase activity at 50 nM incubated for 4 days using 4-methylumbelliferyl-beta-D-glucoside substrate by spectrophotometry relative to untreated control
Homo sapiens [4] = organism: Homo sapiens; assay: Chaperone activity at GCase N370/RecNcil mutant in human fibroblasts derived from Gaucher patient assessed as increase in GCase activity at 1 uM incubated for 4 days using 4-methylumbelliferyl-beta-D-glucoside substrate by spectrophotometry relative to untreated control
[5] = Competitive inhibition of GCase in human leukocytes extracts using 4-methylumbelliferyl-beta-D-glucoside substrate incubated for 1 hr by spectrophotometry; format: cell-based
Homo sapiens [6] = organism: Homo sapiens; assay: Chaperone activity at GCase L444P GBA gene mutant mutant in human fibroblasts derived from Gaucher patient assessed as increase in GCase activity at 100 uM incubated for 4 days using 4-methylumbelliferyl-beta-D-glucoside substrate by spectrophotometry relative to untreated control
Homo sapiens [7] = organism: Homo sapiens; assay: Chaperone activity at GCase N370/RecNcil mutant in human fibroblasts derived from Gaucher patient assessed as increase in GCase activity at 10 uM incubated for 4 days using 4-methylumbelliferyl-beta-D-glucoside substrate by spectrophotometry relative to untreated control
Homo sapiens [8] = organism: Homo sapiens; assay: Chaperone activity at GCase N370/RecNcil mutant in human fibroblasts derived from Gaucher patient assessed as increase in GCase activity at 10 nM incubated for 4 days using 4-methylumbelliferyl-beta-D-glucoside substrate by spectrophotometry relative to untreated control
Homo sapiens [9] = organism: Homo sapiens; assay: Chaperone activity at GCase N370/RecNcil mutant in human fibroblasts derived from Gaucher patient assessed as increase in GCase activity at 50 uM incubated for 4 days using 4-methylumbelliferyl-beta-D-glucoside substrate by spectrophotometry relative to untreated control
Homo sapiens [10] = organism: Homo sapiens; assay: Chaperone activity at GCase N370/RecNcil mutant in human fibroblasts derived from Gaucher patient assessed as increase in GCase activity at 100 uM incubated for 4 days using 4-methylumbelliferyl-beta-D-glucoside substrate by spectrophotometry relative to untreated control
Homo sapiens [11] = organism: Homo sapiens; assay: Chaperone activity at GCase N370/RecNcil mutant in human fibroblasts derived from Gaucher patient assessed as increase in GCase activity at 100 uM relative to untreated control
Homo sapiens [12] = organism: Homo sapiens; assay: Chaperone activity at GCase N370/RecNcil mutant in human fibroblasts derived from Gaucher patient assessed as increase in GCase activity incubated for 4 days using 4-methylumbelliferyl-beta-D-glucoside substrate by spectrophotometry relative to untreated control

Row | inhibition (Homo sapiens [1]) [%] | IC50 [2] [µM] | Compound | also measured
1 | 100 | 29.3 | CCCCCCCC[C@H]1NC[C@@H](O)[C@@H](O)[C@@H]1O | Ki [5]: 18.5 µM; fold change (FC) (Homo sapiens [6]): 1.8; fold change (FC) (Homo sapiens [7]): 1.6; fold change (FC) (Homo sapiens [8]): 1.4; fold change (FC) (Homo sapiens [9]): 1.9
2 | 50 | > 1000 | CCCCCCCC[C@H]1[C@@H](O)[C@H](O)[C@H](O)CN1C | –
3 | 98 | 30 | CCCCCCCCN1C[C@@H](O)C(O)[C@H](O)C1 | fold change (FC) (Homo sapiens [10]): 1.26; fold change (FC) (Homo sapiens [11]): 1.25
4 | 88 | 160 | CCCCCCCCCCCCC[C@@H]1NC[C@@H](O)[C@@H](O)[C@@H]1O | Activity (Homo sapiens [12]): inactive
5 | 80 | 93.5 | CCCCCCCC[C@@H]1NC[C@@H](O)[C@@H](O)[C@@H]1O | fold change (FC) (Homo sapiens [8]): 1.3

The remaining lines, values behind:

Row | Compound | inhibition (Homo sapiens [1]) [%] | IC50 [2] [µM] | also measured
6 | CCCCCCCCCCCCC[C@H]1NC[C@@H](O)[C@@H](O)[C@@H]1O | 98 | 9 | –
7 | CCCCCCCCCCC[C@H]1NC[C@@H](O)[C@@H](O)[C@@H]1O | 100 | 7 | fold change (FC) (Homo sapiens [3]): 1.2
8 | CCCCCCCCCCCC[C@@H]1NC[C@@H](O)[C@@H](O)[C@@H]1O | 91 | 23.3 | fold change (FC) (Homo sapiens [4]): 1.4
9 | CCCCCCCCCCCC[C@H]1NC[C@@H](O)[C@@H](O)[C@@H]1O | 95 | 1.5 | Ki [5]: 3.6 µM; fold change (FC) (Homo sapiens [4]): 1.4
10 | CCCCCCCCCCC[C@@H]1NC[C@@H](O)[C@@H](O)[C@@H]1O | 96 | 100 | fold change (FC) (Homo sapiens [3]): 1.3
